pIC50: −log10 of the molar value.
Experiments:
[1] = Selective index, ratio of CC50 for African green monkey Vero cells to IC50 for MERS-CoV infected in African green monkey Vero cells
[2] = Stability in human microsomes assessed as as parent compound remaining after 30 mins; assay type: ADME, Microsome; conditions: read-out: Stabilty
Summary of the method: (§1)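 Liver microsomes from human, mouse and rat were used. The read-out is percent of parent compound remaining after 30 min incubation.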

hERG (KCNH2) = hERG (KCNH2) (Homo sapiens, UniProt Q12809); experiment: Inhibition of human ERG at 10 uM relative to control
CYP1A2 = target: T1, CYP1A2 (Homo sapiens, UniProt P05177); experiment: Inhibition of CYP1A2 (unknown origin) at 10 uM relative to control; assay type: ADME
T1 sequence (P05177 whole entry): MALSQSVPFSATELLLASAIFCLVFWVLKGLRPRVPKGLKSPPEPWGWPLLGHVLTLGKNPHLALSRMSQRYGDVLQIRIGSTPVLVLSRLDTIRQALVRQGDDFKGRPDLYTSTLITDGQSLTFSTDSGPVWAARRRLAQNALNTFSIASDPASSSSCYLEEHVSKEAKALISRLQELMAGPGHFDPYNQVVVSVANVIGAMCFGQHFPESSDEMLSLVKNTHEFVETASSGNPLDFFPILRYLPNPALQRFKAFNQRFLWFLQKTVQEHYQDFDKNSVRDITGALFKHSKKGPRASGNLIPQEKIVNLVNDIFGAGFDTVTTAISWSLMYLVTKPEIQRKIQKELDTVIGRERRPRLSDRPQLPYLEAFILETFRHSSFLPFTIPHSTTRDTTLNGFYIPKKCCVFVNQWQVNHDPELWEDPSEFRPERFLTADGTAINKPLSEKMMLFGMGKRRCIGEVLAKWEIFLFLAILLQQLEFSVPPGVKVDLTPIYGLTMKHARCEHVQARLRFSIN

[3] = Cytotoxicity against mouse NIH3T3 cells; assay type: cell-based
[4] = Cytotoxicity against mouse NCTC clone 929 cells; assay type: cell-based
Vero = experiment: Cytotoxicity against African green monkey Vero cells assessed as reduction of cell viability by WST-1 assay; assay type: cell-based; conditions: chlorocebus sabaeus
[5] = Oral bioavailability in rat at 10 mg/kg; assay type: ADME, organism-based; conditions: in vivo
Summary of the method: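 Rats received oral dosing at 10 mg/kg alongside intravenous dosing at 2 mg/kg. Values are the mean of experiments using three rats.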

CYP2D6 = CYP2D6 (Homo sapiens, UniProt P10635); experiment: Inhibition of CYP2D6 (unknown origin) at 10 uM relative to control; assay type: ADME
SARS-CoV-2 = experiment: Antiviral activity against SARS-CoV-2 infected in African green monkey Vero cells assessed as inhibition of viral infection by measuring nucleocapsid protein level by immunofluorescence microscopic analysis; assay type: functional, organism-based; conditions: Severe acute respiratory syndrome coronavirus 2, Vero
HFL1 = experiment: Cytotoxicity against human HFL-1 cells; assay type: cell-based
[6] = test system: Middle East respiratory syndrome-related coronavirus; experiment: Antiviral activity against MERS-CoV infected in African green monkey Vero cells assessed as inhibition of viral infection by measuring reduction in spike protein level by immunofluorescence microscopic analysis; assay type: functional, organism-based
CYP2C9 = CYP2C9 (Homo sapiens, UniProt P11712); experiment: Inhibition of CYP2C9 (unknown origin) at 10 uM relative to control; assay type: ADME
[7] = Cytotoxicity against CHO-K1 cells; assay type: cell-based, Cricetulus griseus; conditions: chinese hamster
[8] = Stability in mouse microsomes assessed as as parent compound remaining after 30 mins; assay type: ADME, Microsome; conditions: read-out: Stabilty; summary of the method: as §1
CYP3A4 = CYP3A4 (Homo sapiens, UniProt P08684); experiment: Inhibition of CYP3A4 (unknown origin) at 10 uM relative to control; assay type: ADME
[9] = Selective index, ratio of CC50 for African green monkey Vero cells to IC50 for SARS-CoV-2 infected in African green monkey Vero cells
CYP2C19 = CYP2C19 (Homo sapiens, UniProt P33261); experiment: Inhibition of CYP2C19 (unknown origin) at 10 uM relative to control; assay type: ADME
[10] = Stability in rat microsomes assessed as as parent compound remaining after 30 mins; assay type: ADME, Microsome; conditions: read-out: Stabilty; summary of the method: as §1

Sequence of CYP2D6 (P10635 whole entry): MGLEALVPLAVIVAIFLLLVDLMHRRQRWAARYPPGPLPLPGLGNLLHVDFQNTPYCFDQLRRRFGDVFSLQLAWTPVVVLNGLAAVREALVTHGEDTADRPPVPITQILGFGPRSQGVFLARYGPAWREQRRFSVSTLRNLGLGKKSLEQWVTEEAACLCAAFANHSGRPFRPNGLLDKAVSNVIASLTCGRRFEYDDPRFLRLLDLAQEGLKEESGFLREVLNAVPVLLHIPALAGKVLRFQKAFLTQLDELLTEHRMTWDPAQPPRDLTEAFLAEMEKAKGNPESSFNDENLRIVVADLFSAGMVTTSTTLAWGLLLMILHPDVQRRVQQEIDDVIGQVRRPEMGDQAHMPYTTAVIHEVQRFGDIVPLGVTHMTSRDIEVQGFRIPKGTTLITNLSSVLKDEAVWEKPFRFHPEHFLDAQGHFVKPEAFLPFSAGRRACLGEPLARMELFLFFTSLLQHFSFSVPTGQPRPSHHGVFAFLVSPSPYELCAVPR
Sequence of hERG (KCNH2) (Q12809 whole entry): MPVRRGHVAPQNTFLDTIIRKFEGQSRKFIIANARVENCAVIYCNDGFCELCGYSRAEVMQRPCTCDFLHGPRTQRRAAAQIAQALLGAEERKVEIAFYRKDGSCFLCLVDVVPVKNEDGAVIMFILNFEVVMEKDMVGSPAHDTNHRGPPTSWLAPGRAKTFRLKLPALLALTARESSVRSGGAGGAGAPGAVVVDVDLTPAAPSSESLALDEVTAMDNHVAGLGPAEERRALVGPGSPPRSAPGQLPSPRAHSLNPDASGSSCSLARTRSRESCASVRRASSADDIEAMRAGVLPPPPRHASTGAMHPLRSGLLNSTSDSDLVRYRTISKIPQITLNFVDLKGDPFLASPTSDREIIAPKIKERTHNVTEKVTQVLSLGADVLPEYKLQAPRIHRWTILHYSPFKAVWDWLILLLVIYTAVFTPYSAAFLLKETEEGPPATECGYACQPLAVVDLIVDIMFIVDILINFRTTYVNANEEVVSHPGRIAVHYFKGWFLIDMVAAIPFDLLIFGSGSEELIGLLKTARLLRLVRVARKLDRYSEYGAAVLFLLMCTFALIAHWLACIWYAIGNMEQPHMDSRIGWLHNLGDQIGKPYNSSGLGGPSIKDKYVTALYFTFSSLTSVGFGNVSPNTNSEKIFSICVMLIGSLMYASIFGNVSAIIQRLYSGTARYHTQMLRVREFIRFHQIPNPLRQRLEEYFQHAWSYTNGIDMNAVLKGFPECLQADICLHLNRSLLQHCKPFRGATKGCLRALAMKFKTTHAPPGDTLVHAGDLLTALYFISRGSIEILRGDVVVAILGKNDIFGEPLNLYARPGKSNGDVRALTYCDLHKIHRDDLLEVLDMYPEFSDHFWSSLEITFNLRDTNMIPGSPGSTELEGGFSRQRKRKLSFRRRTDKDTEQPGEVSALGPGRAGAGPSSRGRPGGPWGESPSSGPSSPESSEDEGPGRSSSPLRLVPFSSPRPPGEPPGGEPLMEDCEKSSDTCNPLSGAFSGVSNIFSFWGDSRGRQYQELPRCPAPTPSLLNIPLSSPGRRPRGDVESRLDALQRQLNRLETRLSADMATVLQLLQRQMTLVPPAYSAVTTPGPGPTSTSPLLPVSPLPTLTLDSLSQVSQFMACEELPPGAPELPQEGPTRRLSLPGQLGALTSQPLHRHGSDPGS
Sequence of CYP3A4 (P08684 whole entry): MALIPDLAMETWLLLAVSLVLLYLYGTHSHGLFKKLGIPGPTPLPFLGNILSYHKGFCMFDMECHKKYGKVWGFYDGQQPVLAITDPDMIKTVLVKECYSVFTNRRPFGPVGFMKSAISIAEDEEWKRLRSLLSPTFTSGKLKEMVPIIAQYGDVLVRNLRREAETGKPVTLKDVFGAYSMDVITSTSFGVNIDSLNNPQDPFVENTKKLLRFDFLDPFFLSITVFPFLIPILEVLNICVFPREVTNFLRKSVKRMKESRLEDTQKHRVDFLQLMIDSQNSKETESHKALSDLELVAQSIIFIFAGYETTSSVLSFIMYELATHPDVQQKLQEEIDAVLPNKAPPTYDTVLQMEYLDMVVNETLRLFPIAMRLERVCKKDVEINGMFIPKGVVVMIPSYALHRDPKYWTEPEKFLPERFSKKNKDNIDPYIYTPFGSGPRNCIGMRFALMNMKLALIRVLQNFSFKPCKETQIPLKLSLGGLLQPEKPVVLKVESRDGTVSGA
Sequence of CYP2C9 (P11712 whole entry): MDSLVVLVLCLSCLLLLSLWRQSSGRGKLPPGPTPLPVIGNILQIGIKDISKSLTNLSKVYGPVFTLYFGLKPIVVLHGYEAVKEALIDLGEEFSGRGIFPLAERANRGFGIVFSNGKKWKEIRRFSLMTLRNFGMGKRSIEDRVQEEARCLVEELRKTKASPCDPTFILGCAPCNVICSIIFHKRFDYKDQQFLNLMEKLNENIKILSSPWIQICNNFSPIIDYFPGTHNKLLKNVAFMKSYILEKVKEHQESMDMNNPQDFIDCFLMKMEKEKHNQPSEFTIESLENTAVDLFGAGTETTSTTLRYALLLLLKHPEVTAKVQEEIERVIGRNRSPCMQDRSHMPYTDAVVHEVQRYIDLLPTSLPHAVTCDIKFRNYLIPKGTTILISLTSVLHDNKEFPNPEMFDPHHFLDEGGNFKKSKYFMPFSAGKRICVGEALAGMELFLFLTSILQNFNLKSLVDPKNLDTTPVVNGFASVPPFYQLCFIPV
Sequence of CYP2C19 (P33261 whole entry): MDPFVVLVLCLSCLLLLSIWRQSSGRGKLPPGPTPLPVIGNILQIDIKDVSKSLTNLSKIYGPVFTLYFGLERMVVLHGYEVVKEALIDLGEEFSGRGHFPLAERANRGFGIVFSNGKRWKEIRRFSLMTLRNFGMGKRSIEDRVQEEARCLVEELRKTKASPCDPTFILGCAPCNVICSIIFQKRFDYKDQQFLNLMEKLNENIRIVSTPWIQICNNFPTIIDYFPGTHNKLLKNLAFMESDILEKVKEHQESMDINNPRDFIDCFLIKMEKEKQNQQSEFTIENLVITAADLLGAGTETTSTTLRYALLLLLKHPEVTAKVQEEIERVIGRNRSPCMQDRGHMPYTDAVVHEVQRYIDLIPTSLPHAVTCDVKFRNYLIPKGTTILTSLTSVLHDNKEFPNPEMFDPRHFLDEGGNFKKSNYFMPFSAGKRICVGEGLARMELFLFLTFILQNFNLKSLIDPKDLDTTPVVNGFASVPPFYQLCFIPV

SMILES	Ratio CC50/IC50 [1]	CC50 (Vero) [µM]	pIC50 (SARS-CoV-2)	pIC50 [6]	Ratio CC50/IC50 [9]	other results
O=c1[nH]c(Nc2cc(Cl)cc(Cl)c2)nc2cc(Cl)ccc12	27	> 25	6.64	6.03	110	remaining at 0.5 h [2]: 99%; inhibition at 10 µM (hERG (KCNH2)): 38%; inhibition at 10 µM (CYP1A2): 15%; CC50 [3]: > 100 µM; CC50 [4]: 31 µM; bioavailability [5]: 15.6%; inhibition at 10 µM (CYP2D6): 20%; CC50 (HFL1): 7.5 µM; inhibition at 10 µM (CYP2C9): 18%; CC50 [7]: 11 µM; remaining at 0.5 h [8]: 112%; inhibition at 10 µM (CYP3A4): 32%; inhibition at 10 µM (CYP2C19): < 1%; remaining at 0.5 h [10]: 105%
O=c1[nH]c(Nc2cc(F)cc(F)c2)nc2cc(C(F)(F)F)ccc12	35	≥ 7.6	6.70	6.14	38	–
O=c1[nH]c(Nc2cc(Cl)cc(Cl)c2)nc2cc(C(F)(F)F)ccc12	7.6	7.1	6.68	6.02	34	–
CC(C)Nc1nc2cc(Cl)ccc2c(=O)[nH]1	–	> 25	< 4.60	–	1	–
O=c1[nH]c(Nc2ccc(F)cc2F)nc2cc(Cl)ccc12	–	> 25	< 4.60	–	1	–
COc1cccc2nc(Nc3cc(F)cc(F)c3)[nH]c(=O)c12	–	> 25	< 4.60	–	1	–
O=c1[nH]c(Nc2ccc(F)c(F)c2F)nc2cc(Cl)ccc12	–	> 25	5.59	–	9.4	–
COC(=O)c1cccc(Nc2nc3cc(Cl)ccc3c(=O)[nH]2)c1	–	> 25	5.06	–	2.8	–
O=c1[nH]c(Nc2cc(F)cc(F)c2)nc2cccc(O)c12	22	> 25	6.33	5.96	54	–
O=c1[nH]c(NCC2CCCCC2)nc2cc(Cl)ccc12	–	> 25	4.85	–	1.7	–
O=c1[nH]c(Nc2cc(Cl)cc(Cl)c2)nc2c(O)cccc12	14	> 25	6.43	5.77	65	–
O=c1[nH]c(Nc2cc(Cl)cc(Cl)c2)nc2cc([N+](=O)[O-])ccc12	1	> 25	6.29	< 4.60	49	–
Cc1cc(C)c2nc(Nc3cc(F)cc(F)c3)[nH]c(=O)c2c1	–	> 25	< 4.60	–	1	–
CCCCNc1nc2cc(Cl)ccc2c(=O)[nH]1	–	> 25	< 4.60	–	1	–
O=c1[nH]c(Nc2cc(F)cc(F)c2)nc2c(Cl)c(Cl)ccc12	30	> 25	6.60	6.08	98	–
O=c1[nH]c(Nc2ccc(F)cc2)nc2cc(Cl)ccc12	–	> 25	< 4.60	–	1	–
O=c1[nH]c(Nc2ccc(Cl)cc2Cl)nc2cc(Cl)ccc12	–	> 25	< 4.60	–	1	–
O=c1[nH]c(Nc2cc(F)cc(F)c2)nc2cc(Cl)ccc12	65	≥ 18	6.62	6.41	74	–
O=c1[nH]c(Nc2cc(F)cc(F)c2)nc2cc([N+](=O)[O-])ccc12	2.9	> 25	6.39	5.07	61	–
